The text below walks through data of ChEMBL document CHEMBL1155265, “Design, synthesis and in vitro antibacterial/antifungal evaluation of novel 1-ethyl-6-fluoro-1,4-dihydro-4-oxo-7(1-piperazinyl)quinoline-3-carboxylic acid derivatives” (2009).

Holding throughout (assay type): functional
One experiment relates to Rhizoctonia solani. The experiment can be described thus: Antifungal activity against Rhizoctonia solani at 200 mg/L by plate growth rate method. Particulars: read-out: GI. A digest of the protocol: (§1)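 Compound dissolved in DMSO and mixed into molten PDA at 45 °C at 200 mg/L, then plates allowed to set. A 5 mm mycelial agar disc was placed at the centre. Plates were incubated at 28 °C in the dark until the untreated control covered the plate. Colony diameters were measured and growth inhibition calculated by Abbott's formula. Each compound was tested three times.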

Another experiment deals with Fusarium graminearum. As to the kind of experiment: Antifungal activity against Gibberella zeae at 200 mg/L by plate growth rate method. Particulars: read-out: GI. The gist of the method:
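Plate growth rate method: compound dissolved in DMSO, mixed into sterile PDA at 45 °C to 200 mg/L, plates poured. A 5 mm mycelium agar disc placed centrally; incubated at 28 °C in the dark until the untreated control covered the plate. Colony diameters measured; growth inhibition computed by Abbott's formula. Each compound tested three times.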

For the next experiment, the system named is Cytospora mali. The experiment can be described thus: Antifungal activity against Valsa mali at 200 mg/L by plate growth rate method. The settings on record: read-out: GI. A digest of the protocol:
as §1

In a further experiment the test system is Xanthomonas oryzae. As to the kind of experiment: Antibacterial activity against Xanthomonas oryzae at 50 mg/L after 24 hrs by agar well diffusion method. The settings on record: read-out: DIZ. In general terms: Agar diffusion results depend on both activity and mobility in agar.
The subject of the next experiment is Xanthomonas axonopodis. As to the kind of experiment: Antibacterial activity against Xanthomonas axonopodis at 50 mg/L after 24 hrs by agar well diffusion method. Particulars: read-out: DIZ. The gist of the method: (§2)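 Bacteria plated as 0.8 mL of 24-h-old inoculum mixed into 60 mL sterile molten agar cooled to 45 °C, poured into three dishes. Wells bored with centres at least 24 mm apart. Test sample at 50 mg/L in DMSO added to wells. DMSO served as negative control and agricultural streptomycin sulfate as positive control. Read-out was inhibition zone diameter (mm).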

The test system of the next experiment is Erwinia. The experiment can be described thus: Antibacterial activity against Erwinia aroideae at 50 mg/L after 24 hrs by agar well diffusion method. The settings on record: read-out: DIZ. The gist of the method:
as §2

The subject of the next experiment is Bacillus subtilis. The experiment can be described thus: Antibacterial activity against Bacillus subtilis at 50 mg/L after 24 hrs by agar well diffusion method. Particulars: read-out: DIZ. The gist of the method: as §2
Another experiment concerns Ralstonia solanacearum. The experiment can be described thus: Antibacterial activity against Ralstonia solanacearum at 50 mg/L after 24 hrs by agar well diffusion method. The settings on record: read-out: DIZ.

As for `COC(=O)Nc1nc2ccccc2[nH]1` [CARBENDAZIM], the inhibition of growth at 200 µg/mL is 100% in the experiment on Rhizoctonia solani, 100% with Fusarium graminearum and 95% in the experiment with Cytospora mali.

In the case of `CCn1cc(C(=O)O)c(=O)c2cc(F)c(N3CCN(C(=O)c4ccccc4Br)CC3)cc21`, the zone of inhibition at 50 µg/mL in the experiment on Xanthomonas oryzae is 16.5 mm; in the experiment on Xanthomonas axonopodis, 14.6 mm; in the experiment on Erwinia it was 16.2 mm; in the experiment on Bacillus subtilis, 20.1 mm; with Ralstonia solanacearum it was 8.14 mm. Moreover, the inhibition of growth at 200 µg/mL in the experiment with Rhizoctonia solani worked out at 15%; in the experiment with Fusarium graminearum, 34%; in the experiment on Cytospora mali it was 44%.

As for `CCn1cc(C(=O)O)c(=O)c2cc(F)c(N3CCN(C(=O)/C=C/c4ccc(C)o4)CC3)cc21`, the zone of inhibition at 50 µg/mL is 18.1 mm in the experiment with Xanthomonas oryzae; 10.2 mm in the experiment with Xanthomonas axonopodis; 11.2 mm with Erwinia; 17 mm with Bacillus subtilis; 6.97 mm in the experiment on Ralstonia solanacearum. For the same compound, the values for the inhibition of growth at 200 µg/mL with Rhizoctonia solani, with Fusarium graminearum and in the experiment with Cytospora mali were 83%, 25% and 25%, respectively.

With `CCn1cc(C(=O)O)c(=O)c2cc(F)c(N3CCN(C(=O)c4ccc(Br)o4)CC3)cc21`, the zone of inhibition at 50 µg/mL in the experiment with Xanthomonas oryzae stood at 13 mm; in the experiment with Xanthomonas axonopodis, 12.1 mm; in the experiment with Erwinia, 13.7 mm; in the experiment on Bacillus subtilis, 18.9 mm; in the experiment on Ralstonia solanacearum it was 6.72 mm. The results for the inhibition of growth at 200 µg/mL in the experiment with Rhizoctonia solani, with Fusarium graminearum and with Cytospora mali were 47%, 26% and 27%, respectively.

In the case of `CCn1cc(C(=O)O)c(=O)c2cc(F)c(N3CCN(C(=O)c4c(C)oc(C)c4C)CC3)cc21`, the zone of inhibition at 50 µg/mL in the experiment with Xanthomonas oryzae turned out to be 12.7 mm; with Xanthomonas axonopodis it was 11.1 mm; in the experiment with Erwinia it was 12.4 mm; in the experiment with Bacillus subtilis, 13.9 mm; in the experiment on Ralstonia solanacearum, 5.31 mm. The results for the inhibition of growth at 200 µg/mL in the experiment on Rhizoctonia solani, in the experiment on Fusarium graminearum and in the experiment on Cytospora mali were 65%, 24% and 40%, respectively.

For the compound `CCn1cc(C(=O)O)c(=O)c2cc(F)c(N3CCN(C(=O)Cc4cccc5ccccc45)CC3)cc21`, the zone of inhibition at 50 µg/mL turned out to be 9.35 mm in the experiment on Xanthomonas oryzae; 9.99 mm with Xanthomonas axonopodis; 10.4 mm in the experiment with Erwinia; 13.2 mm with Bacillus subtilis; 0 mm in the experiment on Ralstonia solanacearum. Moreover, the values for the inhibition of growth at 200 µg/mL with Rhizoctonia solani, in the experiment with Fusarium graminearum and in the experiment on Cytospora mali were 5%, 12% and 0%, respectively.

For the compound `CCn1cc(C(=O)O)c(=O)c2cc(F)c(N3CCN(C(=O)c4ccco4)CC3)cc21`, the zone of inhibition at 50 µg/mL in the experiment with Xanthomonas oryzae turned out to be 22.9 mm; in the experiment on Xanthomonas axonopodis, 15.5 mm; in the experiment on Erwinia, 13.8 mm; in the experiment with Bacillus subtilis, 22.5 mm; in the experiment with Ralstonia solanacearum, 9.81 mm. Further, the inhibition of growth at 200 µg/mL was found to be 14% with Rhizoctonia solani, 7% in the experiment with Fusarium graminearum and 8% in the experiment with Cytospora mali.

Turning to `CCn1cc(C(=O)O)c(=O)c2cc(F)c(N3CCN(C(=O)/C=C/c4ccco4)CC3)cc21`, the zone of inhibition at 50 µg/mL in the experiment on Xanthomonas oryzae amounted to 15.3 mm; in the experiment with Xanthomonas axonopodis, 12.9 mm; with Erwinia, 14.9 mm; in the experiment on Bacillus subtilis, 19.4 mm; in the experiment with Ralstonia solanacearum, 5.72 mm. Moreover, the values for the inhibition of growth at 200 µg/mL with Rhizoctonia solani, in the experiment on Fusarium graminearum and in the experiment on Cytospora mali were 20%, 8% and 7%, respectively.

For `CN[C@@H]1[C@H](O[C@H]2[C@H](O[C@H]3[C@H](O)[C@@H](O)[C@H](N=C(N)N)[C@@H](O)[C@@H]3N=C(N)N)O[C@@H](C)[C@]2(O)C=O)O[C@@H](CO)[C@H](O)[C@H]1O` [STREPTOMYCIN], the zone of inhibition at 50 µg/mL in the experiment on Xanthomonas oryzae came out at 0.81 mm; in the experiment on Xanthomonas axonopodis, 0.2 mm; in the experiment with Erwinia, 0.5 mm; with Bacillus subtilis, 25 mm; in the experiment with Ralstonia solanacearum, 17.3 mm.
